Measured values from ChEMBL document CHEMBL3297671, “Identification and bioactivity of 3-epi-xestoaminol C isolated from the New Zealand brown alga Xiphophora chondrophylla” (J Nat Prod, 2014).
In brackets after ≈: the same amount, converted by molar mass. Activity calls are given as the source filed them. The calls are words filed in the database; no cut-off is given here.

Columns and labels:
[1] = test system: Escherichia coli; experiment: Antimicrobial activity against Escherichia coli ATCC 25922 assessed as compound level causing less than 2% growth after 16 hrs by serial dilution method; assay type: functional; conditions: ATCC 25922, 16 h
[2] = test system: Staphylococcus aureus; experiment: Antimicrobial activity against Staphylococcus aureus ATCC 25923 assessed as compound level causing less than 2% growth after 16 hrs by serial dilution method; assay type: functional; conditions: ATCC 25923, 16 h
Procedure, shortened: (§1)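 Values are read from dose-response curves. No IC50 is calculated where the curve is too steep.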

[3] = test system: Staphylococcus aureus; experiment: Antimicrobial activity against Staphylococcus aureus ATCC 25923 after 16 hrs by serial dilution method; assay type: functional, organism-based; conditions: ATCC 25923, 16 h
[4] = test system: Escherichia coli; experiment: Antimicrobial activity against Escherichia coli ATCC 25922 after 16 hrs by serial dilution method; assay type: functional, organism-based; conditions: ATCC 25922, 16 h
[5] = test system: Pseudomonas aeruginosa; experiment: Antimicrobial activity against Pseudomonas aeruginosa PAO1 assessed as compound level causing less than 2% growth after 16 hrs by serial dilution method; assay type: functional
[6] = test system: Pseudomonas aeruginosa; experiment: Antimicrobial activity against Pseudomonas aeruginosa PAO1 after 16 hrs by serial dilution method; assay type: functional, organism-based
[7] = test system: Saccharomyces cerevisiae; experiment: Antimicrobial activity against Saccharomyces cerevisiae assessed as compound level causing less than 2% growth after 16 hrs by serial dilution method; assay type: functional; procedure, shortened: as §1
[8] = test system: Saccharomyces cerevisiae; experiment: Antimicrobial activity against Saccharomyces cerevisiae after 16 hrs by serial dilution method; assay type: functional, organism-based; procedure, shortened: as §1
[9] = test system: HL-60; experiment: Cytotoxicity against human HL60 cells assessed as compound level causing less than 2% growth after 48 hrs by MTT assay; assay type: functional
[10] = test system: HL-60; experiment: Cytotoxicity against human HL60 cells after 48 hrs by MTT assay; assay type: functional, cell-based; conditions: HL-60, 48 h
[11] = Cytotoxicity against human HEK cells assessed as compound level causing less than 2% growth after 48 hrs by MTT assay; assay type: functional, HEK293
[12] = Cytotoxicity against human HEK cells after 48 hrs by MTT assay; assay type: functional, cell-based; conditions: HEK293, 48 h

SMILES | MIC [1] | MIC [2] | IC50 [3] | IC50 [4] | MIC ([5]; PAO1, 16 h) | IC50 ([6]; Pseudomonas aeruginosa, PAO1, 16 h, read-out: IC50) | MIC [7] | IC50 [8] | MIC [5] | IC50 [6] | MIC [9] | IC50 [10] | MIC [11] | IC50 [12]
CN(C)[C@@H]1C(O)=C(C(N)=O)C(=O)[C@@]2(O)C(O)=C3C(=O)c4c(O)cccc4[C@@](C)(O)[C@H]3C[C@@H]12 [TETRACYCLINE] | ≥ 500 µM | 62.5 µM (≈ 27.8 µg/mL) | 5.7 µM | 26.4 µM | > 500 µM | 143 µM |  |  |  |  |  |  |  | 
C[C@@H]1C[C@@H]([C@H](O)CC2CC(=O)NC(=O)C2)C(=O)[C@@H](C)C1 [CYCLOHEXIMIDE] |  |  |  |  |  |  | 1 µM (≈ 0.281 µg/mL) | 0.04 µM |  |  |  |  |  | 
CCCCCCCCCCC[C@H](O)[C@H](C)N | 32.6 µM (≈ 7.48 µg/mL) | 65.1 µM (≈ 14.9 µg/mL) | 17 µM |  |  |  | inactive | 17.1 µM | inactive | Not Active | 32.7 µM (≈ 7.5 µg/mL) | 8.8 µM | 32.7 µM (≈ 7.5 µg/mL) | 18 µM
